Measurements published in ChEMBL document CHEMBL4007430, “Synthesis and Cytostatic and Antiviral Profiling of Thieno-Fused 7-Deazapurine Ribonucleosides” (J Med Chem, 2017).

Assays:
CCRF-CEM [1] = test: Induction of apoptosis in human CCRF-CEM cells assessed as accumulation at subG1 phase at IC50 after 24 hrs by propidium iodide staining-based flow cytometric analysis (reference value: 2.32%); assay type: functional
[2] = Drug level in human BJ cells at 10 umol/L measured per 5 x 10^5 cells after 3 hrs by UPLC-MS/MS analysis; assay type: ADME, cell-based; settings: 10 µM
[3] = Cytotoxicity against human HuH7 cells; assay type: cell-based, Huh-7
Hepatitis C virus [4] = test: Anti-HCV activity against Hepatitis C virus genotype 2a infected in human Huh7 replicon cells after 96 hrs by luciferase reporter gene assay; assay type: functional, cell-based, Hepacivirus hominis; settings: Huh-7, 96 h
CCRF-CEM [5] = test: Inhibition of mitosis in human CCRF-CEM cells assessed as pH3Ser10 positive cells at 5 times IC50 after 24 hrs by flow cytometric analysis (reference value: 1.74%); assay type: functional
HCT-116 [6] = test: Cytotoxicity against p53 deficient human HCT116 cells assessed as cell growth inhibition after 72 hrs by MTS assay; assay type: functional, cell-based; settings: HCT-116, 72 h
Procedure, shortened: (§1)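 Cells were exposed to compound for 3 days, then stained with MTS as a quantitative metabolic read-out. IC50 is the concentration that inhibits cell growth by 50%.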

CCRF-CEM [7] = test: Cell cycle arrest in human CCRF-CEM cells assessed as accumulation at S phase at 5 times IC50 after 24 hrs by propidium iodide staining-based flow cytometric analysis (reference value: 44.20%); assay type: functional
CCRF-CEM [8] = test: Cytotoxicity against human CCRF-CEM cells assessed as cell growth inhibition after 72 hrs by MTS assay
CCRF-CEM [9] = test: Cell cycle arrest in human CCRF-CEM cells assessed as accumulation at G0/G1 phase at 5 times IC50 after 24 hrs by propidium iodide staining-based flow cytometric analysis (reference value: 41.11%); assay type: functional
CCRF-CEM [10] = test: Inhibition of DNA synthesis in human CCRF-CEM cells assessed as decrease in BrdU incorporation by measuring synthesized DNA levels at IC50 after 24 hrs by propidium iodide staining-based flow cytometric analysis (reference value: 52.66%); assay type: functional
CCRF-CEM [11] = test: Inhibition of DNA synthesis in human CCRF-CEM cells assessed as decrease in BrdU incorporation by measuring synthesized DNA levels at 5 times IC50 after 24 hrs by propidium iodide staining-based flow cytometric analysis (reference value: 52.66%); assay type: functional
A549 = test: Cytotoxicity against human A549 cells assessed as cell growth inhibition after 72 hrs by MTS assay; assay type: functional, cell-based; settings: A549, 72 h; procedure, shortened: as §1
CCRF-CEM [12] = test: Cell cycle arrest in human CCRF-CEM cells assessed as accumulation at G2/M phase at 5 times IC50 after 24 hrs by propidium iodide staining-based flow cytometric analysis (reference value: 14.70%); assay type: functional
HL-60 = test: Cytotoxicity against human HL60 cells assessed as reduction in cell viability after 72 hrs by XTT assay; assay type: functional, cell-based; settings: HL-60, 72 h
Procedure, shortened: (§2)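 Cells were incubated with compound for 3 days. Viability was then measured with the XTT tetrazolium assay.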

[13] = Drug level in human HCT116 cells at 10 umol/L measured per 5 x 10^5 cells after 1 hr by UPLC-MS/MS analysis; assay type: ADME, cell-based; settings: hct-116, 1 h, 10 µM
[14] = Drug level in human BJ cells at 10 umol/L measured per 5 x 10^5 cells after 1 hr by UPLC-MS/MS analysis; assay type: ADME, cell-based; settings: 10 µM
CCRF-CEM [15] = test: Inhibition of mitosis in human CCRF-CEM cells assessed as pH3Ser10 positive cells at IC50 after 24 hrs by flow cytometric analysis (reference value: 1.74%); assay type: functional
CCRF-CEM [16] = test: Cell cycle arrest in human CCRF-CEM cells assessed as accumulation at G2/M phase at IC50 after 24 hrs by propidium iodide staining-based flow cytometric analysis (reference value: 14.70%); assay type: functional
[17] = Cytotoxicity against human K562-TAX cells assessed as cell growth inhibition after 72 hrs by MTS assay; assay type: functional, cell-based; procedure, shortened: as §1
CCRF-CEM [18] = test: Inhibition of mitosis in human CCRF-CEM cells assessed as pH3Ser10 positive cells after 24 hrs by flow cytometric analysis; assay type: functional, cell-based
BJ = test: Cytotoxicity against human BJ cells assessed as cell growth inhibition after 72 hrs by MTS assay; assay type: cell-based; procedure, shortened: as §1
HepG2 = test: Cytotoxicity against human HepG2 cells assessed as reduction in cell viability after 72 hrs by XTT assay; assay type: functional, cell-based; settings: HepG2, 72 h; procedure, shortened: as §2
CCRF-CEM [19] = test: Induction of apoptosis in human CCRF-CEM cells assessed as accumulation at subG1 phase at 5 times IC50 after 24 hrs by propidium iodide staining-based flow cytometric analysis (reference value: 2.32%); assay type: functional
U2OS = test: Cytotoxicity against human U2OS cells assessed as cell growth inhibition after 72 hrs by MTS assay; assay type: functional, cell-based
HeLa S3 = test: Cytotoxicity against human HeLaS3 cells assessed as reduction in cell viability after 72 hrs by XTT assay; assay type: functional, cell-based; settings: HeLa S3, 72 h; procedure, shortened: as §2
MRC5 = test: Cytotoxicity against human MRC5 cells assessed as cell growth inhibition after 72 hrs by MTS assay; assay type: cell-based; settings: MRC5, 72 h; procedure, shortened: as §1
CCRF-CEM [20] = test: Cell cycle arrest in human CCRF-CEM cells assessed as accumulation at S phase at IC50 after 24 hrs by propidium iodide staining-based flow cytometric analysis (reference value: 44.20%); assay type: functional
[21] = Cytotoxicity against mrp-1/mdr-1 overexpressing human CEM-DNR-bulk cells assessed as cell growth inhibition after 72 hrs by MTS assay; assay type: functional, cell-based
Procedure, shortened: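 Cells were exposed to compound for 3 days, then stained with MTS as a quantitative metabolic read-out.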

HCT-116 [22] = test: Cytotoxicity against human HCT116 cells assessed as cell growth inhibition after 72 hrs by MTS assay; assay type: functional, cell-based; settings: HCT-116, 72 h; procedure, shortened: as §1
[23] = Drug level in human BJ cells at 1 umol/L measured per 5 x 10^5 cells after 3 hrs by UPLC-MS/MS analysis; assay type: ADME, cell-based; settings: 1 µM
CCRF-CEM [24] = test: Inhibition of RNA synthesis in human CCRF-CEM cells assessed as decrease in BrU incorporation by measuring synthesized RNA levels at 5 times IC50 after 24 hrs by propidium iodide staining-based flow cytometric method (reference value: 53.09%); assay type: functional
CCRF-CEM [25] = test: Cell cycle arrest in human CCRF-CEM cells assessed as accumulation at G0/G1 phase at IC50 after 24 hrs by propidium iodide staining-based flow cytometric analysis (reference value: 41.11%); assay type: functional
CCRF-CEM [26] = test: Inhibition of RNA synthesis in human CCRF-CEM cells assessed as decrease in BrU incorporation by measuring synthesized RNA levels at IC50 after 24 hrs by propidium iodide staining-based flow cytometric method (reference value: 53.09%); assay type: functional
Hepatitis C virus [27] = test: Anti-HCV activity against Hepatitis C virus genotype 1b infected in human Huh7 replicon cells after 96 hrs by luciferase reporter gene assay; assay type: functional, cell-based, Hepacivirus hominis; settings: Huh-7, 96 h
[28] = Drug level in human HCT116 cells at 1 umol/L measured per 5 x 10^5 cells after 3 hrs by UPLC-MS/MS analysis; assay type: ADME, cell-based; settings: hct-116, 3 h, 1 µM
K562 = test: Cytotoxicity against human K562 cells assessed as cell growth inhibition after 72 hrs by MTS assay; assay type: functional, cell-based; settings: K562, 72 h; procedure, shortened: as §1
[29] = Drug level in human HCT116 cells at 10 umol/L measured per 5 x 10^5 cells after 3 hrs by UPLC-MS/MS analysis; assay type: ADME, cell-based; settings: hct-116, 3 h, 10 µM
[30] = Drug level in human HCT116 cells at 1 umol/L measured per 5 x 10^5 cells after 1 hr by UPLC-MS/MS analysis; assay type: ADME, cell-based; settings: hct-116, 1 h, 1 µM
[31] = Drug level in human BJ cells at 1 umol/L measured per 5 x 10^5 cells after 1 hr by UPLC-MS/MS analysis; assay type: ADME, cell-based; settings: 1 µM

| Structure (SMILES) | Activity (CCRF-CEM [1]) | CC50 [3] | EC50 (Hepatitis C virus [4]) | pH3Ser10+ cells (%) (CCRF-CEM [5]) | IC50 (HCT-116 [6]) | Activity (CCRF-CEM [7]) | IC50 (CCRF-CEM [8]) | Activity (CCRF-CEM [9]) | BrdU+ cells (%) (CCRF-CEM [10]) | BrdU+ cells (%) (CCRF-CEM [11]) | IC50 (A549) | Activity (CCRF-CEM [12]) | IC50 (HL-60) | pH3Ser10+ cells (%) (CCRF-CEM [15]) | Activity (CCRF-CEM [16]) | IC50 [17] | Activity (CCRF-CEM [18]) | IC50 (BJ) | IC50 (HepG2) | Activity (CCRF-CEM [19]) | other results |
| --- | --- | --- | --- | --- | --- | --- | --- | --- | --- | --- | --- | --- | --- | --- | --- | --- | --- | --- | --- | --- | --- |
| CSc1ncnc2c1c1ccsc1n2[C@@H]1O[C@H](CO)[C@@H](O)[C@H]1O | 2.79% | > 44.4 µM | 0.8 µM | 1.13% | 0.27 µM | 53.26% | 0.2 µM | 33.16% | 52.99% | 56.64% | 0.8 µM | 13.58% | 0.86 µM | 1.36% | 11.83% | > 50 µM | Dose-dependent effect | 6.9 µM | 0.68 µM | 3.53% | Drug uptake [2]: 633.7 pmol; Drug uptake [13]: 320.7 pmol; Drug uptake [14]: 331.6 pmol; IC50 (U2OS): 0.35 µM; IC50 (HeLa S3): 0.3 µM; IC50 (MRC5): 46 µM; Activity (CCRF-CEM [20]): 47.81%; IC50 [21]: > 50 µM; IC50 (HCT-116 [22]): 0.2 µM; Drug uptake [23]: 253.6 pmol; BrU+ cells (%) (CCRF-CEM [24]): 23.92%; Activity (CCRF-CEM [25]): 40.36%; BrU+ cells (%) (CCRF-CEM [26]): 37.25%; EC50 (Hepatitis C virus [27]): 0.13 µM; Drug uptake [28]: 293.6 pmol; IC50 (K562): 0.51 µM; Drug uptake [29]: 444 pmol; Drug uptake [30]: 278.5 pmol |
| CSc1ncnc2c1c1sccc1n2[C@@H]1O[C@H](CO)[C@@H](O)[C@H]1O | 10.83% | > 44.4 µM | 0.34 µM | 1.03% | 0.09 µM | 38.11% | 0.027 µM | 41.28% | 51.67% | 51.49% | 0.66 µM | 20.61% | 0.51 µM | 1.92% | 21.65% | 2.2 µM | Dose-dependent effect | 1.25 µM | 0.36 µM | 18.15% | Drug uptake [2]: 3161.5 pmol; Drug uptake [31]: 711.7 pmol; Drug uptake [13]: 525.5 pmol; Drug uptake [14]: 2298.3 pmol; IC50 (U2OS): 0.46 µM; IC50 (HeLa S3): 0.72 µM; IC50 (MRC5): 9.01 µM; Activity (CCRF-CEM [20]): 34.12%; IC50 [21]: 1.46 µM; IC50 (HCT-116 [22]): 0.05 µM; Drug uptake [23]: 1750.5 pmol; BrU+ cells (%) (CCRF-CEM [24]): 0.16%; Activity (CCRF-CEM [25]): 44.14%; BrU+ cells (%) (CCRF-CEM [26]): 1.46%; EC50 (Hepatitis C virus [27]): 0.47 µM; Drug uptake [28]: 602.8 pmol; IC50 (K562): 0.35 µM; Drug uptake [29]: 1299 pmol; Drug uptake [30]: 105.4 pmol |
| Cc1ncnc2c1c1sccc1n2[C@@H]1O[C@H](CO)[C@@H](O)[C@H]1O | 13.5% | > 44.4 µM | 0.06 µM | 3.55% | 0.07 µM | 56.18% | 0.02 µM | 28.72% | 50.76% | 60.89% | 0.21 µM | 15.1% | 0.21 µM | 0.89% | 12.41% | 0.72 µM | Dose-dependent effect | 0.15 µM | 0.44 µM | 16.72% | IC50 (U2OS): 0.2 µM; IC50 (HeLa S3): 0.72 µM; IC50 (MRC5): 1.66 µM; Activity (CCRF-CEM [20]): 57.85%; IC50 [21]: > 50 µM; IC50 (HCT-116 [22]): 0.05 µM; BrU+ cells (%) (CCRF-CEM [24]): 47.83%; Activity (CCRF-CEM [25]): 29.74%; BrU+ cells (%) (CCRF-CEM [26]): 33.92%; EC50 (Hepatitis C virus [27]): 0.11 µM; IC50 (K562): 0.14 µM |
| Cc1ncnc2c1c1ccsc1n2[C@@H]1O[C@H](CO)[C@@H](O)[C@H]1O | 2.35% | > 44.4 µM | 0.24 µM | 1.37% | 0.33 µM | 51.16% | 0.03 µM | 35.09% | 54.48% | 54.08% | 0.72 µM | 13.74% | 0.37 µM | 1.37% | 13.76% | 47.6 µM | Dose-dependent effect | > 50 µM | 0.47 µM | 3.83% | IC50 (U2OS): 0.56 µM; IC50 (HeLa S3): 0.57 µM; IC50 (MRC5): > 50 µM; Activity (CCRF-CEM [20]): 45.57%; IC50 [21]: 33.9 µM; IC50 (HCT-116 [22]): 0.4 µM; BrU+ cells (%) (CCRF-CEM [24]): 18.84%; Activity (CCRF-CEM [25]): 40.67%; BrU+ cells (%) (CCRF-CEM [26]): 38.29%; EC50 (Hepatitis C virus [27]): 0.06 µM; IC50 (K562): 0.46 µM |
